Rows were chosen to be rich in hits. Some 2.3% of all compounds tested hit in one or more screens of this group.
Fam108B inh = mouse Fam108B serine hydrolase inhibitors, primary screen, counter-screen for RBBP9 inhibitor project, biochemical, fluorescence polarization. recombinant Fam108B, FP-Rh probe fluorescence polarization. inhibition, % at 9.51 µM. 0.33% of 300,000 active. AID 1947, 2009;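 active = inhibition above the screen mean inhibition plus 3 SD, computed separately per campaign, cut at about 18% in these data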;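 note: inhibitors lower polarization as less probe binds the enzyme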
PRMT1 inh = PRMT1 methyltransferase inhibitors, primary screen, biochemical, fluorescence polarization; Protein arginine N-methyltransferase 1 (Homo sapiens), Q99873; recombinant PRMT1, activity-based probe fluorescence polarization; inhibition, % at 2.79 µM; 1.3% of 370,000 active;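 active = inhibition above about 21% made by adding two undisclosed values, limit read from the data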
Target sequence (Q99873 whole entry, looked up): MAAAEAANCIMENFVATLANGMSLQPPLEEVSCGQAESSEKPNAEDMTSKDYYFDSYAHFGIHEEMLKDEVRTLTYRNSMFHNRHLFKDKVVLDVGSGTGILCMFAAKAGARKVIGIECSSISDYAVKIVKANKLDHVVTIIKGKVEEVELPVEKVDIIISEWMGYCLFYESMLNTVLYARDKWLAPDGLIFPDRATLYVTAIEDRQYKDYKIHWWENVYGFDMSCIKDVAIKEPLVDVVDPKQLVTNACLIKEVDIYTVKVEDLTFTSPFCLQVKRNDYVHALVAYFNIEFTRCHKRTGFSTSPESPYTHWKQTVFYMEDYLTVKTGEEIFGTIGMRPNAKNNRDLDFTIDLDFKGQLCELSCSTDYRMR
RBBP9 inhibitor = human RBBP9 inhibitors, primary screen, biochemical, fluorescence polarization, FP-Rh probe, HTS; recombinant RBBP9; inhibition, % at 7.94 µM; 0.2% of 220,000 active; AID 1515, 2009;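 active = inhibition above the campaign mean of all tested compounds plus 3 SD, cut at about 14% in these data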
Target sequence (O75884 whole entry, looked up): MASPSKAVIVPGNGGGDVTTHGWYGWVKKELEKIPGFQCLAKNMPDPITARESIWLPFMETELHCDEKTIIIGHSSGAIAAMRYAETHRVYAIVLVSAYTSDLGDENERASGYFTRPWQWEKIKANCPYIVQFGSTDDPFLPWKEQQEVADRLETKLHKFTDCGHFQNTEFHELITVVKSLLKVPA
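Measured by: FP readout at 525/598 nm; material: recombinant human RBBP9; also added: Serine-hydrolase probe FP-Rh, 375 nM pre-mixing; medium: Tris buffer pH 8.0, NaCl, Pluronic; replication: one well per compound; doses: one concentration, 7.94 µM nominal, 0.794% DMSO; timing: preincubation 30 min plus labeling 45 min at 25 °C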
PME-1 primary = PME-1 inhibitors via competitive probe labeling, primary screen, biochemical, fluorescence polarization, FP-Rh probe, HTS. recombinant PME-1. 0.53% of 320,000 active. Protein phosphatase methylesterase 1 (Homo sapiens), Q9Y570. inhibition, % at 5.9 µM;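 active = inhibition above the campaign mean of all compounds plus 3 SD, cut at about 26% in these data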;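 note: competitive labeling of PME-1 active site by serine hydrolase directed probe; inhibitors block probe labeling so polarization falls and inhibition rises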
PAD4 FP inh = human PAD4 inhibitors, primary screen, biochemical, fluorescence polarization, 1536-well format; 0.41% of 330,000 active; inhibition, % at 6.36 µM; recombinant PAD4, RCA probe fluorescence polarization;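 active = percent inhibition above a cutoff equal to the mean of all tested compounds plus 3 SD, cut at about 15% in these data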
GSTO1 counter = inhibitors of recombinant GSTO1, primary screen, counter-screen for RBBP9 inhibitor project, biochemical, fluorescence polarization; 1.1% of 300,000 active; Glutathione S-transferase omega-1 (Homo sapiens), P78417; AID 1974, 2009; activity-based probe fluorescence polarization; inhibition, % at 5.96 µM;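 active = inhibition above the campaign mean inhibition plus 3 SD, cut at about 35% in these data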
PAD4 FP conf = human PAD4 inhibitors, confirmation, biochemical, fluorescence polarization; 28% of 1,200 active; AID 488796, 2010; inhibition, % at 6.36 µM; shares compounds with PAD4 FP inh; recombinant PAD4, RCA probe fluorescence polarization;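 active = mean inhibition across replicates above the hit cutoff set by the earlier primary screen, cut at about 15% in these data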;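 note: inhibitors block active-site labeling by the probe so polarization falls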
Numbers stand for hits; i = inactive; nt = no result given.

SMILES | Fam108B inh | PRMT1 inh | RBBP9 inhibitor | PME-1 primary | PAD4 FP inh | GSTO1 counter | PAD4 FP conf
Cc1ccc(S(=O)(=O)N2CCN(C(=O)Cc3ccccc3)CC2)cc1C | nt | i | nt | i | 22 | nt | i
CC1NC(=O)c2ccccc2-n2c1nc1cc(F)ccc1c2=O (stereo not drawn) | nt | i | nt | i | i | nt | nt
COc1cc(/C=N\Nc2nncn2N)ccc1OC(C)=O | i | i | nt | i | 31 | i | i
CC(C)Cn1c(N)c(C(=O)COC(=O)Cc2cccs2)c(=O)n(C)c1=O | i | i | nt | i | 46 | i | i
CC1(C)c2ccccc2N2CCC(=O)NC21/C=C/c1ccco1 (stereo not drawn) | i | i | i | i | 16.6 | i | i
O=C1CC(Nc2ccc(N3CCOCC3)cc2)C(=O)N1c1ccccc1F (stereo not drawn) | i | i | i | i | 16 | i | i
COc1cccc(C2=CC(c3ccc(OC)c(OC)c3)NC(=S)N2)c1 (stereo not drawn) | i | i | i | i | 30.2 | i | 55.9
COc1cc(/C=N\n2nnnc2N)ccc1OCc1ccc(F)cc1 | i | i | i | i | i | i | nt
CCOC(=O)c1c(NC(=O)CSc2ccccc2C(=O)O)sc(C)c1C | i | i | i | i | i | i | nt
CC(C)c1c(C#N)c(N)nc(SCC(=O)c2cc3ccccc3oc2=O)c1C#N | i | i | i | i | i | i | nt
CCOC(=O)N(C)c1c(CC)nc2c(OCc3ccc(F)cc3)cccn12 | nt | i | nt | nt | nt | nt | nt
Cc1cccc(NC(=S)Nc2ccc(N3CCOCC3)cc2)c1C | i | i | i | i | 23.1 | i | i
CC(C)n1cnc2c(NCc3ccccc3)cc(N[C@H](C)CO)cc21 | nt | nt | nt | nt | 46 | nt | 32
CCN1C=C(Cc2ccccc2C)C2=C(C1)C(c1ccccc1C)C(C#N)=C(N)O2 (stereo not drawn) | i | i | i | i | 17 | i | i
Cc1cc(C)c(NC(=O)c2sc3nc4c(cc3c2N)C(=O)CC(C)(C)C4)c(C)c1 | i | i | i | i | i | i | nt
CN(C)S(=O)(=O)c1cccc(NC(=O)CSc2ncnc3ccccc23)c1 | i | i | i | i | 15.1 | i | i
O=C(CCC(=O)N(CC(=O)NC1CCCCC1)Cc1ccc(F)cc1)Nc1nccs1 | i | i | nt | i | i | i | nt
COC(=O)c1ccccc1NC(=O)CSc1nc(O)c(-c2ccccc2)c(=O)[nH]1 | i | i | i | i | 16.8 | i | 16.9
O=c1[nH]c(NCCO)c(N=Cc2ccccc2)c(=O)[nH]1 | i | i | nt | i | i | i | nt
O=[N+]([O-])c1ccc(-c2csc(Nc3ccccc3)[n+]2Cc2ccccc2)cc1 | i | i | i | i | i | i | nt
CCSc1ccc(-c2nn(-c3ccccc3)cc2/C=C(/C#N)C(=O)NCCCOC)cc1 | i | i | i | i | 18 | i | 32
CCC(=O)Nc1ccccc1C(=O)N1CCCC1 | i | i | i | i | i | i | nt
Cc1ccc(OCCCNC2CCCC2)cc1 | i | i | i | i | 17 | i | i
OCCOCCOc1ccc(-c2nn[nH]n2)cc1 | i | i | i | i | i | i | nt
COc1ccccc1N1C(=O)c2ccc(C(=O)Nc3cccc(C(C)=O)c3)cc2C1=O | i | i | nt | i | 36.9 | i | 34.4
SMILES | Fam108B inh | PRMT1 inh | RBBP9 inhibitor | PME-1 primary | PAD4 FP inh | GSTO1 counter | PAD4 FP conf
CCNc1cc(O)ccc1C | nt | nt | nt | 31 | 122 | nt | 53
O=C1CC(c2ccc(S(=O)(=O)Nc3cc(C(F)(F)F)cc(C(F)(F)F)c3)cc2)CN1 (stereo not drawn) | i | i | i | i | i | i | nt
NC(=O)c1ccccc1NC(=O)CSc1nc2c(c(=O)[nH]1)CCCC2 | i | i | nt | i | i | i | nt
O=C(NC(=S)NC1CCN(Cc2ccccc2)CC1)c1ccc(F)cc1 | i | i | nt | i | 32.8 | i | 37.5
CCOC(=O)c1c(N2C(=O)CC(Sc3ccccc3C(=O)O)C2=O)sc(C)c1C (stereo not drawn) | i | 49 | i | i | 17 | i | i
CCOC(=O)CN1C(=O)COc2ccc(C(C)(C)C)cc21 | i | i | i | i | i | i | nt
CC1CCN(c2ccc(/C=N\Nc3nncn3N)cc2[N+](=O)[O-])CC1 | i | i | i | i | 30 | i | i
CN(C)S(=O)(=O)N1CCN(C(=O)c2ccccc2Cl)CC1 | i | i | i | i | i | i | nt
O=c1[nH]nc(Cc2ccc(Cl)cc2)c2ccccc12 | i | i | i | i | i | i | nt
Nc1ccc(N=Nc2ccccc2)c2ccccc12 | i | i | i | i | i | i | nt
COc1ccc(-c2csc(Nc3ncccc3C)n2)cc1OC | i | i | i | i | i | i | nt
O=C(CCn1c(=O)oc2ccccc21)N1CCN(c2ccccc2Cl)CC1 | i | i | i | i | i | i | nt
CC(C)NC(=O)c1csc(COCCO)n1 | nt | i | nt | nt | nt | nt | nt
Cc1ccccc1N1CCN(C(=S)c2ccc([N+](=O)[O-])cc2)CC1 | i | i | i | i | 20 | i | i
COc1cc(/C=N/NC(=O)c2cc(-c3cccs3)nc3ccccc23)ccc1O | i | i | i | i | i | i | nt
O=C1Nc2cccnc2Sc2ccccc21 | i | i | i | i | i | i | nt
CCOC(=O)C1CCCN(S(=O)(=O)c2ccc3c(c2)NC(=O)CO3)C1 (stereo not drawn) | i | i | nt | i | i | i | nt
COc1ccc(CC(=O)Nc2ccc(OC)nc2)cc1 | i | i | i | i | i | i | nt
COCCOC(=O)C(C#N)c1nc2ccccc2nc1N1CCCC1 (stereo not drawn) | i | i | i | i | 18 | i | i
Cc1ccccc1NC(=O)c1ocnc1C | i | i | i | i | i | i | nt
COC(=O)N/N=C/c1cn(CCOc2cccc(OC)c2)c2ccccc12 | i | i | nt | i | i | i | nt
O=C(c1ccncc1)N1N=C(C2CC2)CC1(O)C(F)(F)F (stereo not drawn) | i | i | i | i | 24 | i | i
COc1cc2c(cc1OC)C(COc1ccccc1OC)N(C(=O)C(C)(C)C)CC2 (stereo not drawn) | i | i | nt | i | i | i | nt
Cc1ccc(NC(=O)CS(=O)CC(=O)Nc2ccccc2-c2ccc(C)o2)cc1 (stereo not drawn) | i | 51 | nt | 35 | 17 | i | i
CC1CN(c2ccc(NC(=S)Nc3ccc(N4CC(C)OC(C)C4)cc3)cc2)CC(C)O1 (stereo not drawn) | i | i | i | i | 20 | i | i

From PubChem BioAssay
